From ChEMBL document CHEMBL1122055, “DL-threo-beta-Fluoroaspartate and DL-threo-beta-fluoroasparagine: selective cytotoxic agents for mammalian cells in culture” (J Med Chem, 1982)

Columns and labels:
H4 [1] = assay: Tested for its reversal effect on growth of H4 cells at 330 + 5 ug/mL concentrations of L-aspargine and DL-threo-beta-fluoroaspartate; assay type: functional
In short: (§1)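 H4 hepatoma cells seeded at 8×10^3 per 35-mm dish in F 10+ medium. On day 4, the medium was renewed and treatments started, including L-aspartate or L-asparagine. Incubation 72 h, then Lowry total cell protein per dish. Results reported as % of untreated control, mean of duplicate dishes.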

H4 [2] = assay: Tested for its reversal effect on growth of H4 cells at 133 + 5 ug/mL concentrations of L-aspargine and DL-threo-beta-fluoroaspartate; assay type: functional
In short: (§2)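 Rat hepatoma H4 cells seeded at 1.4×10^4 per 35-mm dish in MEM+. On day 4, fresh MEM+ was added, with treatments including L-aspartate or L-asparagine. Exposure 66 h, then total cell protein per dish measured by Lowry. Results expressed as % of untreated control protein, mean of duplicate dishes.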

7800C1 cell line [3] = assay: Tested for its cytotoxic effect on the growth of the cell strain 7800C1 (1 x 10e 4 (MEM)) at 50 ug/mL dose; assay type: functional, Rattus norvegicus
In short: (§3)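 Cells plated in 35-mm dishes at the stated density and medium (F 10+: Ham's F10 + 15% horse serum + 2.5% fetal calf serum; MEM+: Eagle's MEM + 5% horse + 5% fetal calf serum), grown 3 days. All strains then switched to F 10+ before treatment and incubated 4 days. Growth read as total cell protein per dish (Lowry, bovine albumin standard). Single determinations; experiment repeated twice.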

7800C1 cell line [4] = assay: Tested for its cytotoxic effect on the growth of the cell strain 7800C1 (1 x 10e 4 (MEM)) at 10 ug/mL dose; assay type: functional, Rattus norvegicus; in short: as §3
GH4-C1 [5] = assay: Tested for its cytotoxic effect on the growth of the cell strain GH4C1 (8 x 10e 4 (F 10+)) at 10 ug/mL dose; assay type: functional, Rattus norvegicus; in short: as §3
GH3 [6] = assay: Tested for its cytotoxic effect on the growth of the cell strain GH3 (2 x 10e 4 (F 10+)) at 10 ug/mL dose; assay type: functional, Rattus norvegicus; in short: as §3
GH4-C1 [7] = assay: Tested for its cytotoxic effect on the growth of the cell strain GH4C1 (8 x 10e 4 (F 10+)) at 50 ug/mL dose; assay type: functional, Rattus norvegicus; in short: as §3
H4 [8] = assay: Tested for its cytotoxic effect on the growth of the cell strain H4 (8 x 10e 3 (MEM)) at 10 ug/mL dose; assay type: functional; in short: as §3
H4 [9] = assay: Tested for its cytotoxic effect on the growth of the cell strain H4 (8 x 10e 3 (MEM)) at 50 ug/mL dose; assay type: functional; in short: as §3
H4 [10] = assay: Tested for its reversal effect on growth of H4 cells at 40 ug/mL concentrations of L-aspargine and DL-threo-beta-fluoroaspartate; assay type: functional; in short: as §1
H4 [11] = assay: Tested for its reversal effect on growth of H4 cells at 50 ug/mL concentrations of L-aspargine and DL-threo-beta-fluoroaspartate; assay type: functional; in short: as §2
MH1C1 [12] = assay: Tested for its cytotoxic effect on the growth of the cell strain MH1C1 (1 x 10e 4 (F 10+)) at 10 ug/mL dose; assay type: functional; in short: as §3
MH1C1 [13] = assay: Tested for its cytotoxic effect on the growth of the cell strain MH1C1 (1 x 10e 4 (F 10+)) at 50 ug/mL dose; assay type: functional; in short: as §3
R5 [14] = assay: Tested for its cytotoxic effect on the growth of the cell strain R5 (1 x 10e 3 (F 10+)) at 10 ug/mL dose; assay type: functional; in short: as §3
R5 [15] = assay: Tested for its cytotoxic effect on the growth of the cell strain R5 (1 x 10e 3 (F 10+)) at 50 ug/mL dose; assay type: functional; in short: as §3
GH3 [16] = assay: Tested for its cytotoxic effect on the growth of the cell strain GH3 (2 x 10e 4 (F 10+)) at 50 ug/mL dose; assay type: functional, Rattus norvegicus; in short: as §3
H4 [17] = assay: Tested for its reversal effect on growth of H4 cells at 133 + 50 ug/mL concentrations of L-aspargine and DL-threo-beta-fluoroaspartate; assay type: functional; in short: as §2
H4 [18] = assay: Tested for its reversal effect on growth of H4 cells at 330 + 40 ug/mL concentrations of L-aspargine and DL-threo-beta-fluoroaspartate; assay type: functional; in short: as §1
[19] = Distribution of radioactivity derived form [C14]-labeled compound taken up by 7800C1 cells; total uptake; assay type: ADME
In short: (§4)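 7800C₁ cells in 100-mm dishes in MEM⁺; on day 4 medium renewed, and 6 h later ¹⁴C-labeled amino acid added to duplicate dishes for 12 h. Washed cells fractionated with 10% trichloroacetic acid (3 h, 0 °C) into acid-soluble material, then hot 5% acid (82 °C, 30 min) to release nucleic acid, leaving a protein pellet on glass-fiber filter. Scintillation counting; nmol/10⁶ cells, mean of duplicates.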

[20] = Percent recovery form [C14]-labeled compound taken up by 7800C1 cells; assay type: ADME; conditions: rat; in short: as §4
GH4-C1 [21] = assay: Compound was tested for its uptake by the GH4C1 cells; assay type: functional, Rattus norvegicus
In short: (§5)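 Cells plated in 100-mm dishes in F 10⁺; on day 4 medium replaced with fresh F 10⁺, and 3 h later ¹⁴C-labeled amino acid added to duplicate dishes. 6 h incubation, then monolayer washed in cold 0.9% NaCl, cells scraped off, and radioactivity counted by liquid scintillation. Uptake expressed as nmol/10⁶ cells from cell counts on untreated dishes; mean of duplicates.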

MH1C1 [22] = assay: Compound was tested for its uptake by the MH1C1 cells; assay type: functional; in short: as §5
Jensen sarcoma = assay: Compound was tested for its uptake by the Jensen sarcoma cells; assay type: functional, Rattus norvegicus; in short: as §5
H4 (Rattus norvegicus) [23] = assay: Compound was tested for its uptake by the H4 cells
[24] = test system: 7800C1 (Rattus norvegicus); assay: Compound was tested for its uptake by the 7800C1 cells
H4 (Rattus norvegicus) [25] = assay: Tested for its reversal effect on growth of H4 cells at 133 ug/mL concentrations of L-aspargine and DL-threo-beta-fluoroaspartate
H4 (Rattus norvegicus) [26] = assay: Tested for its reversal effect on growth of H4 cells at 330 ug/mL concentrations of L-aspargine and DL-threo-beta-fluoroaspartate

NC(=O)C[C@H](N)C(=O)O.NC(C(=O)O)C(F)C(=O)O (racemic)
Cell protein in untreated control (H4 [1]): 17%
Cell protein in untreated control (H4 [2]): 0%

NC(=O)C(F)C(N)C(=O)O (racemic)
Cell protein (7800C1 cell line [3]): 0 ug dish-1
Cell protein (7800C1 cell line [4]): 15 ug dish-1
Cell protein (GH4-C1 [5]): 35 ug dish-1
Cell protein (GH3 [6]): 36 ug dish-1
Cell protein (GH4-C1 [7]): 16 ug dish-1
Cell protein (H4 [8]): 0 ug dish-1
Cell protein (H4 [9]): 0 ug dish-1
Cell protein in untreated control (H4 [10]): 17%
Cell protein in untreated control (H4 [11]): 0%
Cell protein (MH1C1 [12]): 55 ug dish-1
Cell protein (MH1C1 [13]): 31 ug dish-1
Cell protein (R5 [14]): 85 ug dish-1
Cell protein (R5 [15]): 27 ug dish-1
Cell protein (GH3 [16]): 14 ug dish-1

NC(=O)C(F)[C@H](N)C(=O)O.NC(=O)C[C@H](N)C(=O)O (mixture of isomers; form 2)
Cell protein in untreated control (H4 [17]): 19%
Cell protein in untreated control (H4 [18]): 80%

N[C@@H](CC(=O)O)C(=O)O [ASPARTIC ACID]
Activity [19]: 21 nM (10e6*cells)-1
Recovery [20]: 83%
Activity (GH4-C1 [21]): 1.1 nM (10e6*cells)-1
Activity (MH1C1 [22]): 0.5 nM (10e6*cells)-1
Activity (Jensen sarcoma): 0.4 nM (10e6*cells)-1
Activity (H4 (Rattus norvegicus) [23]): 23.4 nM (10e6*cells)-1
Activity [24]: 13.2 nM (10e6*cells)-1
Cell protein in untreated control (H4 (Rattus norvegicus) [25]): 115%
Cell protein in untreated control (H4 (Rattus norvegicus) [26]): 77%
